How the values were obtained:
SK-N-SH = assay: Neuroprotective activity against glutamate-induced toxicity in human SK-N-SH cells assessed as cell viability at 10 uM pretreated for 4 hrs followed by glutamate challenge measured after 4 hrs by MTT assay (reference value: 67.7 +/- 1.1%); assay type: functional; settings: read-out: Activity
HepG2 = assay: Hepatoprotective activity in human HepG2 cells assessed as inhibition of paracetamol-induced reduction in cell viability at 10 uM pretreated for 1 hr followed by paracetamol addition after 24 hrs by MTT assay relative to control; assay type: functional
Method in brief: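 HepG2 cells injured with paracetamol; test agents at 10 μM; viability read by MTT and given as % of normal, with protection expressed as % inhibition relative to the paracetamol-only control. Bicyclol at 10 μM served as positive control. Means ± SD, n = 3 (n = 6 for normal and control groups).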

| SMILES | viability at 10 µM (SK-N-SH) | inhibition at 10 µM (HepG2) |
| --- | --- | --- |
| CC(C)=CCC[C@]1(C)[C@@H](CC=C(C)C)C[C@]2(C)C(=O)C3=C(O[C@H](C(C)(C)O)[C@H]3O)[C@@]1(C(=O)c1ccccc1)C2=O | 78.2% | 68.1% |
| CC(C)=CCC[C@]1(C)[C@@H](CC=C(C)C)C[C@]2(C)C(=O)C3=C(O[C@@H](C(C)(C)O)[C@H]3O)[C@@]1(C(=O)c1ccccc1)C2=O | – | 71.4% |
| CC(C)=CC[C@H]1C[C@]2(C)C(=O)C(C(=O)c3ccccc3)=C3O[C@H](C(C)(C)O)CC[C@@]1(C)[C@]3(CC=C(C)C)C2=O | – | 42.9% |
| CC(C)=CCC[C@]1(C)[C@@H](CC=C(C)C)C[C@@]2(C)C(=O)[C@]1(C(=O)c1ccccc1)C(=O)C1=C2O[C@H](C(C)(C)O)[C@@H]1O | – | 30.8% |
| CC(C)=CCC1=C2O[C@H](C(C)(C)O)CC[C@]3(C)[C@@H](CC=C(C)C)C[C@](C)(C1=O)C(=O)[C@]23C(=O)c1ccccc1 | – | 37.2% |
| CC(C)=CCC[C@]1(C)[C@@H](CC=C(C)C)C[C@]2(C)C(=O)C3=C(O[C@H](C(C)(C)O)[C@@H]3O)[C@@]1(C(=O)c1ccccc1)C2=O | 72.2% | – |
| CC(C)=CCC[C@]1(C)[C@@H](CC=C(C)C)C[C@@]2(C)C(=O)[C@]1(C(=O)c1ccccc1)C(=O)C1=C2O[C@@H](C(C)(C)O)C1 | 82.9% | – |
| CC(C)=CCC[C@]1(C)[C@@H](CC=C(C)C)C[C@]2(C)C(=O)C3=C(O[C@@H](C(C)(C)O)C3)[C@@]1(C(=O)c1ccccc1)C2=O | 71.8% | – |
| COC(=O)c1cc(OC)c2c(c1-c1c(CO)cc(OC)c3c1OCO3)OCO2 [BICYCLOL] | – | 52.6% |
| Oc1ccc(/C=C/c2cc(O)cc(O)c2)cc1 [RESVERATROL] | 82.5% | – |

Source: ChEMBL document CHEMBL4266032, “Methylated Polycyclic Polyprenylated Acylphloroglucinol Derivatives from Hypericum ascyron” (2018)
